# Activity calls are given as the source filed them. The rule behind the calls is not given here.
# Key:
# Klebsiella aerogenes = assay: Antibacterial activity against Enterobacter aerogenes ATCC 13048 at […]; format: functional, organism-based
# How it was run: (§1)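 Agar-overlay disk diffusion. Strains grown in LB broth 24 h at 37 °C; 0.3 mL broth culture in 2.7 mL LB soft agar (0.7%) poured over LB hard agar (1.5%). 8 mm paper disks loaded with 10 μL of 2 μg/μL sample; ampicillin (5 μg/μL) positive control, solvent negative control. Plates incubated 37 °C, 24 h, then inhibition assessed.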
# Serratia marcescens = assay: Antibacterial activity against Serratia marcescens ATCC 25419 at […]; format: functional, organism-based; how it was run: as §1
# [1] = test system: Salmonella enterica subsp. enterica; assay: Antibacterial activity against Salmonella enteritidis ATCC 13076 at […]; format: functional, organism-based; conditions: Salmonella enterica subsp. enterica serovar Enteritidis; how it was run: as §1
# Shigella sonnei = assay: Antibacterial activity against Shigella sonnei ATCC 11060 at […]; format: functional, organism-based; how it was run: as §1
# RAW264.7 [2] = assay: Antiinflammatory activity in mouse RAW264.7 cells assessed as reduction of LPS-induced iNOS protein level at 10 uM by immunoblot analysis relative to control; format: functional; set-up: scale not given: the % may be the effect or the level left
# How it was run: (§2)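 Murine RAW 264.7 macrophages stimulated with E. coli LPS (0.01 μg/mL) for 16 h with or without sample (10 μM). Lysates from cells washed in ice-cold PBS; equal protein run on SDS-PAGE, transferred to PVDF, probed with anti-iNOS or anti-COX-2 (1:1000, 180 min); β-actin blotted. Band intensity expressed relative to LPS-alone group (100%); mean ± SEM, n = 5.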
# RAW264.7 [3] = assay: Antiinflammatory activity in mouse RAW264.7 cells assessed as reduction of LPS-induced COX2 protein level at 10 uM by immunoblot analysis relative to control; format: functional; set-up: scale not given: the % may be the effect or the level left; how it was run: as §2
SMILES,Activity (Klebsiella aerogenes),Activity (Serratia marcescens),Activity [1],Activity (Shigella sonnei),Activity (RAW264.7 [2]),Activity (RAW264.7 [3])
CCCCCCCCCCCCCCCCCCCC[C@@H](O)C(=O)N[C@@H](CO[C@@H]1O[C@H](CO)[C@@H](O)[C@H](O)[C@H]1O)[C@H](O)/C=C/CC/C=C(\C)CCCCCCCCC,inactive,inactive,inactive,inactive,–,–
O=C(/C=C/c1ccc(O)c(O)c1)OCCc1ccccc1 [CAFFEIC ACID PHENETHYL ESTER],–,–,–,–,1.5%,70.2%
CCCCCCCCCCCCCCCCCCC[C@@H](O)C(=O)N[C@@H](CO[C@@H]1O[C@H](CO)[C@@H](O)[C@H](O)[C@H]1O)[C@H](O)/C=C/CC/C=C(\C)CCCCCCCCC [SARCOEHRENOSIDE B],inactive,inactive,inactive,inactive,46.5%,inactive
CCCCCCCCCCCCCC[C@@H](O)C(=O)N[C@@H](CO[C@@H]1O[C@H](CO)[C@@H](O)[C@H](O)[C@H]1O)[C@H](O)/C=C/CC/C=C(\C)CCCCCCCCC,inactive,inactive,inactive,inactive,20.3%,64.3%
CCCCCCCCCCCCC/C=C/[C@@H](O)[C@H](CO)NC(C)=O,inactive,inactive,inactive,inactive,46.9%,77.2%
CCCCCCCCCCCCCCCCCC[C@@H](O)C(=O)N[C@@H](CO[C@@H]1O[C@H](CO)[C@@H](O)[C@H](O)[C@H]1O)[C@H](O)/C=C/CC/C=C(\C)CCCCCCCCC,inactive,inactive,inactive,inactive,25.8%,inactive
CCCCCCC/C=C/C(C)=C/CC/C=C/[C@@H](O)[C@H](CO[C@H]1O[C@H](CO)[C@@H](O)[C@H](O)[C@H]1O)NC(=O)[C@H](O)/C=C/CCCCCCCCCCCCCC [SARCOEHRENOSIDE A],inactive,inactive,inactive,inactive,47.3%,inactive

# From ChEMBL document CHEMBL1151968, “Ceramide and cerebrosides from the octocoral Sarcophyton ehrenbergi” (2009)
